# Test results reported in ChEMBL document CHEMBL4371071, “Muscarinic agonist, (±)-quinuclidin-3-yl-(4-fluorophenethyl)(phenyl)carbamate: High affinity, but low subtype selectivity for human M1 - M5 muscarinic acetylcholine receptors” (Bioorg Med Chem Lett, 2019).
# How the values were obtained:
# [1] = organism: Homo sapiens; test: Selectivity ratio of Ki for displacement of [3H]NMS from human M1 AChR expressed in CHO cell membranes to Ki for displacement of [3H]NMS from human M5 AChR expressed in CHO cell membranes
# [2] = biological target: T1, Muscarinic acetylcholine receptor M3 (Homo sapiens, UniProt P20309); test: Displacement of [3H]NMS from human M3 AChR expressed in CHO cell membranes after 1 to 2 hrs by liquid scintillation spectrometry method; format: cell-based
# Target sequence in this assay (P20309 whole entry): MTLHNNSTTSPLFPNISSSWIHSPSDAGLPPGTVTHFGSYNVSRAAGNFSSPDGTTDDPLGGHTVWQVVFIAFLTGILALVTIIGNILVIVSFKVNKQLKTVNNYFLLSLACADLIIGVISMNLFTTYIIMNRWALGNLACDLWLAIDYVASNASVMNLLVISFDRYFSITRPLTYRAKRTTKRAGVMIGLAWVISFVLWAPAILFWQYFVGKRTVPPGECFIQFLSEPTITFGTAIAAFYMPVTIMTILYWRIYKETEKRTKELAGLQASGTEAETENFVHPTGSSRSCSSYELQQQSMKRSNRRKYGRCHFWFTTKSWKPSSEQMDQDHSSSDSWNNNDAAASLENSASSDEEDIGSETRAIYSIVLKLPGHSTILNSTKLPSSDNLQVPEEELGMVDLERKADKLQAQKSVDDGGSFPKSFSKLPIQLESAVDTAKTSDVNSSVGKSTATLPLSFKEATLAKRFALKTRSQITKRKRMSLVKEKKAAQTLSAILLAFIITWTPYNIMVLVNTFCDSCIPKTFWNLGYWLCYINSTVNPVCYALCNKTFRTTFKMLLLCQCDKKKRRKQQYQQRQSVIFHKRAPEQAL
# [3] = biological target: T2, Muscarinic acetylcholine receptor M5 (Homo sapiens, UniProt P08912); test: Displacement of [3H]NMS from human M5 AChR expressed in CHO cell membranes after 1 to 2 hrs by liquid scintillation spectrometry method
# T2 sequence (P08912 whole entry): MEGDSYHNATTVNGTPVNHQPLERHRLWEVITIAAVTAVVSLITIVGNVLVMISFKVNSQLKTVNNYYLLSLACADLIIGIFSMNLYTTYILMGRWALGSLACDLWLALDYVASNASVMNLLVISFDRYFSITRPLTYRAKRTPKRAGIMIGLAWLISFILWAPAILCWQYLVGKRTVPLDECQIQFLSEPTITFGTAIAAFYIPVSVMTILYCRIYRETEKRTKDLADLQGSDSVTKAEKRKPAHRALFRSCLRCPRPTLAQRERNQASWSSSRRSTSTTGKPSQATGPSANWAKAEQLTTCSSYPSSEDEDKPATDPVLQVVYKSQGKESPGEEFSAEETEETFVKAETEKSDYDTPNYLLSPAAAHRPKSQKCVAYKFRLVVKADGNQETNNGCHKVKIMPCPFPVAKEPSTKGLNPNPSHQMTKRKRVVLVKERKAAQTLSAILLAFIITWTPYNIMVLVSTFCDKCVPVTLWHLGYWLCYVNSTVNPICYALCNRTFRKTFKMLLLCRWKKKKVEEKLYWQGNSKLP
# Summary of the method: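 CHO membranes expressing human M5 (10 µg protein/well) with 0.3 nM [3H]NMS and analog (1 nM–100 µM) in 50 mM Tris-HCl pH 7.4, 2 h at 25 °C. Filtered on GF/B, counted by scintillation. IC50 converted to Ki; three independent experiments in duplicate.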
# [4] = biological target: T3, Muscarinic acetylcholine receptor M1 (Homo sapiens) (UniProt P11229); conditions: CHO, at 100 µM
# T3 sequence (whole entry): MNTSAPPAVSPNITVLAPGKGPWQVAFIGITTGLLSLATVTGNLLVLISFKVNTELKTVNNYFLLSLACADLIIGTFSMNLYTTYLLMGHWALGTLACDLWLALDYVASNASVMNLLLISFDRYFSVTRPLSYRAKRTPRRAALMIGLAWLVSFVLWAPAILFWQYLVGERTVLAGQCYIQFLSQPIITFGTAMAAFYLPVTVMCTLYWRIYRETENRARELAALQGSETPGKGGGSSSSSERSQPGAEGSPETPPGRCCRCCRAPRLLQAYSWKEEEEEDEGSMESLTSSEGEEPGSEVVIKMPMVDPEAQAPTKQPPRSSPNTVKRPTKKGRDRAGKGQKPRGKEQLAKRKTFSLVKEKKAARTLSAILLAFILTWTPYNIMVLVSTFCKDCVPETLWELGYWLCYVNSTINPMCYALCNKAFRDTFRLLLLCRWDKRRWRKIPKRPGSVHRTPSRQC
# [5] = biological target: T4, Muscarinic acetylcholine receptor M5 (Homo sapiens) (UniProt P08912); test: Displacement of [3H]NMS from human M5 AChR expressed in CHO cell membranes at 100 uM after 1 to 2 hrs by liquid scintillation spectrometry method relative to control
# T4 sequence (whole entry): T2 sequence (P08912 whole entry)
# Summary of the method: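 CHO membranes expressing human M5 (10 µg protein/well) with 0.3 nM [3H]NMS and analog (1 nM–100 µM) in 50 mM Tris-HCl pH 7.4, 2 h at 25 °C. […] Filtered on GF/B, counted by scintillation. IC50 converted to Ki; three independent experiments in duplicate.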
# [6] = biological target: T1, Muscarinic acetylcholine receptor M3; conditions: CHO, at 100 µM
# Target sequence in this assay (P20309 whole entry, looked up): as the sequence (P20309 whole entry) above
# [7] = biological target: T5, Muscarinic acetylcholine receptor M1 (Homo sapiens, UniProt P11229); test: Displacement of [3H]NMS from human M1 AChR expressed in CHO cell membranes after 1 to 2 hrs by liquid scintillation spectrometry method; format: cell-based
# T5 sequence (P11229 whole entry): T3 sequence (whole entry)
Compound,Ratio Ki [1],Ki [2] [nM],Ki [3] [nM],Imax [4] [%],Imax [5] [%],Imax [6] [%],Ki [7] [nM]
COc1ccc(CCN(C(=O)OC2CCN(C)CC2)c2ccccc2)cc1,1.5,570,190,99.8,99.7,99.7,280
COc1ccc(COC(=O)N(c2ccccc2)C2CN3CCC2CC3)cc1OC (stereo not drawn),1.4,1020,550,96.8,98.7,95.4,770
COc1ccc(CCOC(=O)N(c2ccccc2)C2CN3CCC2CC3)cc1 (stereo not drawn),3.3,420,230,98.4,98.9,99.3,760
COc1ccc(CCCOC(=O)N(c2ccccc2)C2CN3CCC2CC3)cc1F (stereo not drawn),1.7,250,260,100,99.4,99.8,430
O=C(OCCc1ccc2c(c1)OCO2)N(c1ccccc1)C1CN2CCC1CC2 (stereo not drawn),2.6,290,240,99.6,97.1,98,630
COc1ccc(COC(=O)N(c2ccccc2)C2CN3CCC2CC3)cc1 (stereo not drawn),1.5,1150,470,97.9,97.1,95.7,710
COc1ccc(CCN(C(=O)OC2CCCN(C)C2)c2ccccc2)cc1OC (stereo not drawn),1,4360,4490,94.3,89.2,85.6,4300
CN1CCCC(OC(=O)N(CCc2ccc(F)cc2)c2ccccc2)C1 (stereo not drawn),0.8,350,150,99.9,99.9,99,120
COc1ccc(CCOC(=O)N(c2ccccc2)C2CN3CCC2CC3)cc1OC (stereo not drawn),2,2760,3490,90.6,94,85.9,6980
Cc1ccc(CCCOC(=O)N(c2ccccc2)C2CN3CCC2CC3)cc1F (stereo not drawn),1.5,130,130,100,99.9,100,200
O=C(OCCc1ccc(Cl)c(Cl)c1)N(c1ccccc1)C1CN2CCC1CC2 (stereo not drawn),4.5,260,80,99.9,98.8,99.8,370
COc1ccc(CCCOC(=O)N(c2ccccc2)C2CN3CCC2CC3)cc1OC (stereo not drawn),0.9,1560,1610,97.1,99,96.3,1460
COc1ccc(CCN(C(=O)OC2CCCN(C)C2)c2ccccc2)cc1 (stereo not drawn),0.7,1320,1050,98.6,97.7,96.2,690
COc1ccc(CCCOC(=O)N(c2ccccc2)C2CN3CCC2CC3)cc1 (stereo not drawn),0.9,390,640,98.5,99.5,96.8,590
COc1ccc(CCN(C(=O)OC2CCN(C)CC2)c2ccccc2)cc1OC,2,1280,380,99,96.5,96.6,770
CN1[C@@H]2CC[C@H]1C[C@@H](OC(=O)C(CO)c1ccccc1)C2 (stereo partly drawn),–,–,–,–,96.7,–,–
COc1ccc(CCN(C(=O)OC2C[C@H]3CC[C@H](C2)N3C)c2ccccc2)cc1 (stereo partly drawn),1.5,270,240,99.7,97.9,98.9,350
